Measured values reported in ChEMBL document CHEMBL1629506, “Design, synthesis and structure-activity relationship study of novel pyrazole-based heterocycles as potential antitumor agents” (Eur J Med Chem, 2010).
One block for each compound: values may come before it.

Legend:
[1] = tested on: SK-OV-3; assay: Growth inhibition of human SKOV3 cells after 48 hrs by sulforhodamine B assay; format: functional; conditions: SK-OV-3, 48 h
In short: (§1)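 Cells were plated at 5000–40,000 cells/well, depending on doubling time, and preincubated 24 h at 37 °C in 5% CO2. Time-zero plates were TCA-fixed at drug addition. Compounds were dissolved in DMSO and tested at five concentrations (10-fold or ½-log dilutions) for 48 h. Cells were fixed with cold TCA, stained with 0.4% sulforhodamine B and read at 515 nm. GI50 was taken as the concentration giving 50% growth.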

[2] = tested on: OVCAR-8; assay: Growth inhibition of human OVCAR8 cells after 48 hrs by sulforhodamine B assay; format: functional; conditions: OVCAR-8, 48 h; in short: as §1
[3] = tested on: T47D; assay: Growth inhibition of human T47D cells after 48 hrs by sulforhodamine B assay; format: functional; in short: as §1
[4] = tested on: BT-549; assay: Growth inhibition of human BT549 cells after 48 hrs by sulforhodamine B assay; format: functional; conditions: BT-549, 48 h; in short: as §1
[5] = tested on: MCF7; assay: Growth inhibition of human MCF7 cells after 48 hrs by sulforhodamine B assay; format: functional; conditions: MCF7, 48 h; in short: as §1
[6] = tested on: Rattus norvegicus; assay: Antiestrogenic activity in Sprague-Dawley rat assessed as reduction in estradiol induced uterine weight upto 0.06 ug, po after 8 days; format: functional; set-up: scale not given: the % may be the effect or the level left
In short: (§2)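 Immature ovariectomized female Sprague-Dawley rats (~55 g), groups of 12. Estradiol 0.03–0.05 given s.c. daily for 7 days, with test compound or letrozole reference at various doses up to 0.06 per animal, given orally in 0.5% carboxymethylcellulose. Controls received estradiol alone. Uterine weights were taken on day 8 and group means expressed as % reduction versus estradiol-only controls. Potency was taken relative to letrozole.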

[7] = tested on: NCI/ADR-RES; assay: Growth inhibition of human NCI/ADR-RES cells after 48 hrs by sulforhodamine B assay; format: functional; in short: as §1
[8] = tested on: OVCAR-5; assay: Growth inhibition of human OVCAR5 cells after 48 hrs by sulforhodamine B assay; format: functional; conditions: OVCAR-5, 48 h; in short: as §1
[9] = tested on: IGROV-1; assay: Growth inhibition of human IGROV1 cells after 48 hrs by sulforhodamine B assay; format: functional; conditions: IGROV-1, 48 h; in short: as §1
[10] = tested on: MDA-N; assay: Growth inhibition of human MDA-N cells after 48 hrs by sulforhodamine B assay; format: functional; in short: as §1
[11] = Growth inhibition of human Hs 578T cells after 48 hrs by sulforhodamine B assay; format: functional; in short: as §1
[12] = tested on: OVCAR-4; assay: Growth inhibition of human OVCAR4 cells after 48 hrs by sulforhodamine B assay; format: functional; conditions: OVCAR-4, 48 h; in short: as §1
[13] = tested on: MDA-MB-435; assay: Growth inhibition of human MDA-MB-435 cells after 48 hrs by sulforhodamine B assay; format: functional; conditions: MDA-MB-435, 48 h; in short: as §1
[14] = tested on: MDA-MB-231; assay: Growth inhibition of human MDA-MB-231cells after 48 hrs by sulforhodamine B assay; format: functional; conditions: MDA-MB-231, 48 h; in short: as §1
[15] = tested on: OVCAR-3; assay: Growth inhibition of human OVCAR3 cells after 48 hrs by sulforhodamine B assay; format: functional; conditions: OVCAR-3, 48 h; in short: as §1
[16] = Acute toxicity in mouse after 24 hrs; format: organism-based; conditions: in vivo
In short: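 Adult mice of both sexes, acclimatized 1 week (12 h light/dark, 21–23 °C), fasted 12 h before dosing. 30 mice in 6 groups of 5 each got a single oral gavage dose, at different dose levels, of a fine-powder aqueous suspension. LD50 was determined, with values as group means of five mice.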

[17] = tested on: Rattus norvegicus; assay: Antiestrogenic activity in Sprague-Dawley rat assessed as reduction in estradiol induced uterine weight 0.06 ug, po after 8 days relative to letrozole; format: functional; in short: as §2

GI50 [1]: 32.8 µM | GI50 [2]: 68 µM | GI50 [3]: 21.8 µM | GI50 [4]: 21.8 µM | GI50 [5]: 9.53 µM | GI50 [8]: > 100 µM | GI50 [12]: 63 µM | GI50 [13]: 31.8 µM | GI50 [14]: 8.84 µM | GI50 [15]: 93.8 µM
Compound: N#Cc1c(-c2nnc(-c3ccccc3)c3cn(-c4ccccc4)nc23)nn(-c2ccccc2)c1-c1ccccc1
Activity [6]: 32.59% | GI50 [7]: > 100 µM | GI50 [9]: 94.8 µM | GI50 [10]: 31.2 µM | GI50 [11]: 31.8 µM

GI50 [1]: > 100 µM | GI50 [2]: 9.23 µM | GI50 [3]: 38 µM | GI50 [4]: 38.8 µM | GI50 [5]: 43.8 µM | GI50 [8]: 8.94 µM | GI50 [12]: 5.49 µM | GI50 [13]: 23.8 µM | GI50 [14]: 6.42 µM | GI50 [15]: > 100 µM
Compound: N#Cc1c(-c2nnc(-c3ccccc3)c3nn(-c4ccc(Cl)cc4)cc23)nn(-c2ccccc2)c1-c1ccccc1
GI50 [7]: 2.28 µM | GI50 [9]: 93.4 µM | GI50 [10]: 63.8 µM | GI50 [11]: 16.8 µM

Compound: CN(C)/C=C/C(=O)c1nn(-c2ccccc2)c(-c2ccccc2)c1C#N
LD50 at 24 h [16]: 232 mg/kg | GI50 [1]: 23.8 µM | GI50 [2]: 75.8 µM | GI50 [3]: 30.2 µM | GI50 [4]: 31.1 µM | GI50 [5]: 39.8 µM | Activity [6]: 41.98% | GI50 [7]: 90.6 µM | GI50 [8]: > 100 µM | GI50 [9]: 98 µM | GI50 [10]: 45.4 µM | GI50 [11]: > 100 µM | GI50 [12]: 63.8 µM | GI50 [13]: > 100 µM | GI50 [14]: 50.4 µM | GI50 [15]: 98.8 µM | potency ratio vs letrozole [17]: 1.93

Compound: Cc1nnc(-c2nn(-c3ccccc3)c(-c3ccccc3)c2C#N)c2cn(-c3ccccc3)nc12
LD50 at 24 h [16]: 32.5 mg/kg | GI50 [1]: 36.8 µM | GI50 [2]: > 100 µM | GI50 [3]: 9.14 µM | GI50 [4]: 96.8 µM | GI50 [5]: 8.46 µM | Activity [6]: 23.97% | GI50 [7]: > 100 µM | GI50 [8]: > 100 µM | GI50 [9]: 92 µM | GI50 [10]: 38.4 µM | GI50 [11]: 1.39 µM | GI50 [12]: 56.4 µM | GI50 [13]: > 100 µM | GI50 [14]: > 100 µM | GI50 [15]: 96.8 µM | potency ratio vs letrozole [17]: 1.1

Compound: CCOC(=O)c1nn(-c2ccccc2)cc1C(=O)c1nn(-c2ccccc2)c(-c2ccccc2)c1C#N
LD50 at 24 h [16]: 122 mg/kg | GI50 [2]: > 100 µM | GI50 [3]: > 100 µM | GI50 [4]: 31.8 µM | GI50 [5]: 5.49 µM | Activity [6]: 23.98% | GI50 [7]: > 100 µM | GI50 [9]: > 100 µM | GI50 [10]: 38.4 µM | GI50 [12]: > 100 µM | GI50 [13]: > 100 µM | potency ratio vs letrozole [17]: 1.1

Compound: CCOC(=O)c1nn(-c2ccc(Cl)cc2)cc1C(=O)c1nn(-c2ccccc2)c(-c2ccccc2)c1C#N
LD50 at 24 h [16]: 143 mg/kg | GI50 [1]: 30.8 µM | GI50 [2]: 65.8 µM | GI50 [3]: > 100 µM | GI50 [4]: 39.8 µM | GI50 [5]: > 100 µM | Activity [6]: 34.86% | GI50 [7]: > 100 µM | GI50 [8]: 61.2 µM | GI50 [9]: 93.2 µM | GI50 [10]: 62.3 µM | GI50 [11]: 65 µM | GI50 [12]: 45.8 µM | GI50 [13]: 71.8 µM | GI50 [14]: > 100 µM | GI50 [15]: > 100 µM | potency ratio vs letrozole [17]: 1.61

Compound: CCOC(=O)c1nn(-c2ccc(C)cc2)cc1C(=O)c1nn(-c2ccccc2)c(-c2ccccc2)c1C#N
LD50 at 24 h [16]: 274 mg/kg | GI50 [1]: > 100 µM | GI50 [2]: 9.18 µM | GI50 [3]: > 100 µM | GI50 [4]: > 100 µM | GI50 [5]: > 100 µM | Activity [6]: 42.83% | GI50 [7]: > 100 µM | GI50 [8]: > 100 µM | GI50 [9]: 94.8 µM | GI50 [10]: > 100 µM | GI50 [11]: > 100 µM | GI50 [12]: 5.46 µM | GI50 [13]: > 100 µM | GI50 [14]: > 100 µM | GI50 [15]: 91.8 µM | potency ratio vs letrozole [17]: 1.96
